Source: PubChem (several laboratories)
ROMK mod: human ROMK K+ channel modulation, primary screen | P48048 | Tet-inducible ROMK, thallium flux fluorescence; actives lie on both sides | B-score at 10 µM | 130,000 compounds, 2% hits | AID 1918;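 active means signal ratio slope over the read window, or its plate-corrected B-score, at least 3 SD from the plate mean, either direction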;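 further: B-score of the F/F0 ratio slope over 7 to 12 s after thallium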
Target sequence (P48048 whole entry, looked up): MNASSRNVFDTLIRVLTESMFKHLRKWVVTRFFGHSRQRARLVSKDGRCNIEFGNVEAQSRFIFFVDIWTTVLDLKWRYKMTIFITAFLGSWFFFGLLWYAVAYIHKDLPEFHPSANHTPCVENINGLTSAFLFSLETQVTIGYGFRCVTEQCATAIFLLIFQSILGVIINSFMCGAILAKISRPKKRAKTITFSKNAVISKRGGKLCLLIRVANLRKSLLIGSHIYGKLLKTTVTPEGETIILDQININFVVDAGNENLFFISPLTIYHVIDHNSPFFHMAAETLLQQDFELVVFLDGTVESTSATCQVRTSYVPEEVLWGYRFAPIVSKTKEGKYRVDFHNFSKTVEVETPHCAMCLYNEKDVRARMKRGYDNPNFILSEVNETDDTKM
Pf gamet viab: kills late stage P. falciparum gametocytes; P. falciparum stage V gametocytes, ATP luminescence, 24 h; 150,000 compounds, 0.065% hits; AID 743093; inhibition, % at 10.9 µM;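 active means inhibition above the mean plus 3 SD of compounds within the control limits, set per campaign, cut at about 38% in these data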
Calb biofilm kill: mixtures killing C. albicans biofilm; 120,000 compounds, 0.02% hits; inhibition, % at 7.6 µM; C. albicans biofilm persisters + clotrimazole, fluorescence viability; primary screen in compound mixtures of four per well;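 further: compounds exposed to preformed 24 h biofilms for 48 h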
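Test system: C. albicans biofilms. Buffer or medium: RPMI/MOPS medium, pH 7.0. Timing: 48 h compound exposure at 37 °C. Technique: Alamar Blue fluorescence. Evaluation: percent inhibition of biofilm viability.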
ROMK retest: confirmation of human ROMK potassium channel modulators; shares compounds with ROMK mod; ROMK thallium flux, fluorescence ratio; stronger effect = lower value; normalized thallium flux (F/F0 slope) at 10 µM; 3,000 compounds, 54% hits; AID 1917;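 active means Flux at 10 µM at least 3 SD below or above vehicle control mean in one or both replicates; inconclusive means no clear call, values can overlap the other calls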
Hits are given with their value; n = inactive; u = inconclusive; x = not tested or not shown. Shown is part of a subset that was picked to be rich in hits.

SMILES | ROMK mod | Pf gamet viab | Calb biofilm kill | ROMK retest
CC(=O)Cc1cc2cc([N+](=O)[O-])ccc2oc1=O | x | n | n | x
Cc1[nH]c(=S)[nH]c(=O)c1CCOc1ccccc1 | n | n | x | x
Cc1ccccc1Cn1c(NC2CCCC2)nc2c1c(=O)[nH]c(=O)n2C | x | n | x | x
N=c1n(CCN2CCCCC2)c2ccccc2n1CC(O)COc1ccccc1 (centres undefined) | x | n | x | x
COc1cccc(CN2CCN(CC#Cc3ccccc3)CC2CCO)c1 (centres undefined) | x | n | x | x
Clc1ccc(-c2nc3ccccc3[nH]2)cn1 | x | n | n | x
COC(=O)c1ccc2c(=O)n(Cc3ccc(C(=O)NCCCN4CCC(C)CC4)cc3)c(=S)[nH]c2c1 | n | n | n | x
COc1ccccc1N1CCN(CC(=O)Nc2sccc2C#N)CC1 | n | n | n | x
CC(=O)c1c(-c2ccccc2)[nH]c2ccccc12 | x | n | x | x
O=C(NNc1cc(Cl)ccc1Cl)C1CCC1 | x | n | n | x
O=[N+]([O-])c1ccc(O)c2cccnc12 | n | n | n | x
O=C(/C=C/c1ccc(Br)cc1)c1ccco1 | -5.4 | n | n | u
C=CCNC(=O)/C(C#N)=C/c1ccc(SC)cc1 | -4.5 | n | n | 0.053
COc1ccc(/C=N/Nc2nn3cnnc3c3ccccc23)cc1 | x | n | n | x
COC(=O)CCN(C(=O)c1ccc(N2CCCCC2)c([N+](=O)[O-])c1)c1ccccn1 | -2.1 | n | n | 0.067
CCOc1ccc(-c2nc(CSCC(=O)N3CCN(c4cccc(OC)c4)CC3)c(C)o2)cc1 | x | x | x | 0.067
CC(=O)N(C(C)=O)N1C(=O)/C(=C/c2ccc(Cl)cc2)SC1=S | -3.2 | x | n | 0.053
CCOc1ccc(OCc2ccc(C(=O)N3N=C(C(F)F)CC3(O)C(F)F)o2)cc1 (centres undefined) | n | x | x | x
COc1ccc(CCC(=O)N/N=C\c2cccs2)cc1 | n | n | n | x
Cc1ccc(N)cc1NC(=O)CN1CCOCC1 | x | n | x | x
CCN(C(=O)COC(=O)/C=C/c1c(C)nn(-c2ccccc2)c1C)C1CCS(=O)(=O)C1 (centres undefined) | x | n | n | x
CCC(=O)NC(=S)NNC(=O)c1ccccc1[N+](=O)[O-] | n | n | n | x
C/C(=N\Nc1ccc2nncn2n1)c1ccc(Br)s1 | n | n | n | x
OCC[C@H]1C[C@@H](O)[C@H](O)[C@@]2(OCc3ccccc32)O1 | x | n | x | x
O=C(O)C(F)=C(c1ccccc1)c1ccccc1 | x | n | x | x
SMILES | ROMK mod | Pf gamet viab | Calb biofilm kill | ROMK retest
CCCn1c(=N)n(CC(O)COc2cccc(C)c2)c2ccccc21 (centres undefined) | -3.4 | n | x | 0.051
Cc1ccc[n+](CC(=O)c2ccc(NC(=O)c3ccccc3)cc2)c1 | n | x | n | x
CCCC(=O)Nc1ccc(-c2nc3ncccc3o2)cc1 | x | n | x | x
N=c1n(Cc2ccccc2)c2ccccc2n1CC(O)COc1ccccc1 (centres undefined) | x | n | x | x
CSc1ccc(/C=C(\C#N)C(=O)NC2CCCCC2)cc1 | -2.5 | n | n | 0.054
Cc1c(CCOC(=O)C23CC4CC(CC(C)(C4)C2)C3)sc[n+]1CC(=O)c1ccccc1 | -5.88 | n | n | 0.0599
O=C(c1cccc([N+](=O)[O-])c1)N1CCN(c2n[nH]c(=O)[nH]c2=O)CC1 | x | n | n | x
CC1(C)c2cc(Cl)ccc2-n2c1cc(O)c(-c1ccccc1)c2=O | n | n | n | x
Cn1cc(/C=C(\C#N)C(=O)Nc2ncc(Cc3cccc(Cl)c3)s2)c2ccccc21 | -2.4 | x | n | 0.059
CN(C)c1ccc2c(c1)OC(N)=C(C#N)C2c1cccc(F)c1 (centres undefined) | x | x | x | 0.064
Cc1nc(NCCc2ccccc2)c2nnn(Cc3ccccc3)c2n1 | x | n | x | x
COc1ccc(C)cc1N(C(=O)c1ccccc1F)c1nc2ccccc2s1 | -2.5 | x | n | n
N#C/C(=N\Nc1cccc2ccccc12)c1nnc2n1CCCCC2 | x | n | n | 0.059
O=C(/C=C/c1ccc(Br)cc1)c1ccc(NC(=O)c2ccco2)cc1 | x | n | n | x
Cc1cc[n+](CC[n+]2ccc(C)cc2)cc1 | x | n | x | x
O=C1CN(S(=O)(=O)c2ccc(Cl)cc2)c2ccccc2N1 | x | n | x | x
O=C(N1CCN(c2ccccn2)CC1)N1c2ccccc2Sc2ccccc21 | 3.3 | n | x | n
CCN(CC)C(=S)NC(=O)c1ccc(Cl)cc1Cl | n | x | x | x
c1ccc2c(c1)CCN(C1=Nc3cccc4cccc1c34)C2 | -2 | x | n | 0.054
CCc1nc(SCC(=O)N2CCN(c3ccccc3)CC2)c2c(=O)n(C)c(=O)n(C)c2n1 | x | x | n | x
CCc1cccc(NC(=O)c2ccc(CNc3c(N4CCCC4)c(=O)c3=O)cc2)c1 | n | n | n | x
Cc1ccc(C(=O)c2ccc(C)cc2)cc1 | n | n | n | x
Cc1ccc(S(=O)(=O)Nc2cc(NC(=O)CN3CCOCC3)ccc2Cl)cc1 | x | n | x | n
CC(C)(C)c1ccc(Cn2c(=N)n(CC(O)c3ccco3)c3ccccc32)cc1 (centres undefined) | -2.7 | x | n | 0.051
COc1ccc(CNCC(=O)Nc2cccc(S(N)(=O)=O)c2)cc1 | n | n | n | x
SMILES | ROMK mod | Pf gamet viab | Calb biofilm kill | ROMK retest
O=C(Nc1ccccc1)N1CCN(Cc2ccc(Cl)cc2)CC1 | x | n | n | x
O=Cc1c(NCc2cccc(F)c2)c2ccccc2[nH]c1=O | x | n | x | x
COc1ccc(C(=O)NCc2ccc(C(=O)O)o2)cc1 | x | n | x | x
Cc1cc(C)nc(N/N=C/c2ccccc2)n1 | n | x | x | x
CCOC(=O)C(=NCCCN(C)C)NNc1cc(C(F)(F)F)ccc1Cl | -2.7 | x | n | 0.059
Cc1cc(Cl)n2c(nc3ccccc32)c1C#N | -5 | x | n | 0.036
Cc1snc(S(=O)(=O)/C(C#N)=N/Nc2ccc(C(F)(F)F)cc2)c1C#N | 3.8 | x | x | 0.1
COc1cccc(-c2nc(C=O)cs2)c1 | 4.4 | n | n | 0.1
C/C(=N\NC(=O)c1ccc(N2CCCC2=O)cc1)c1ccncc1 | n | n | n | x
CC(C(=O)NCCCn1ccnc1)(c1ccccc1)c1ccccc1 | x | n | x | x
Cc1ccc(-c2[nH]c3ccccc3c2SCCNC(=O)c2ccc(S(=O)(=O)N3CCOCC3)cc2)cc1 | n | x | n | x
CCOC(=O)C(=NCCCN(C)C)NNc1ccc(Br)cc1 | x | n | n | x
Cc1ccc([N+](=O)[O-])c(C(=O)N/N=C/c2cccnc2)c1 | x | n | n | x
COC(=O)c1ccc(Oc2cc(C)nc(-n3nc(C)cc3C)n2)cc1 | 4.9 | n | x | n
O=C1CCCc2nc3c(cc21)C(O)Oc1ccccc1-3 (centres undefined) | x | n | n | n
O=C(CN1CCCCCC1=O)N1CCN(S(=O)(=O)c2cccs2)CC1 | n | n | n | x
Nc1ccc(S(=O)(=O)N2CCOCCOCCOCCOCCOCC2)cc1 | x | n | x | x
CSc1cccc(NC(=S)NCCCN2CCN(c3ccc(F)cc3)CC2)c1 | -2.7 | n | n | 0.053
CCOc1ccc(-c2[nH]ncc2-c2ccc(OC)c(OC)c2)c(O)c1 | 3.7 | x | x | 0.099
CC(C)(C)c1cc(C(=O)NCc2cc(F)cc3c2OCOC3)n(Cc2ccccc2)n1 | x | n | n | n
CS(=O)(=O)c1nc(-c2ccc(F)cc2)cc(C(F)(F)F)n1 | -2.6 | n | n | 0.058
